In ChEMBL document CHEMBL1148104, “New sugar-mimic alkaloids from the pods of Angylocalyx pynaertii” (J Nat Prod, 2002) one finds inhibition, IC50 and Ki data, which are given here for twelve compounds.

Test [1] addresses Lysosomal alpha-glucosidase (Rattus norvegicus) (UniProt Q6P7A9). Description: Inhibition of rat intestinal maltase assessed as glucose release at 1000 uM by Glucose B-test. The essentials: (§1)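 Enzyme source was brush border membranes prepared from rat small intestine. Maltase, sucrase and isomaltase activities were read with the matching disaccharide substrate at each enzyme's optimum pH, and liberated D-glucose was quantified colorimetrically by Glucose B-test.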

In another test the target is T1, Beta-mannosidase (Rattus norvegicus, UniProt Q4FZV0).
T1 sequence (Q4FZV0 whole entry): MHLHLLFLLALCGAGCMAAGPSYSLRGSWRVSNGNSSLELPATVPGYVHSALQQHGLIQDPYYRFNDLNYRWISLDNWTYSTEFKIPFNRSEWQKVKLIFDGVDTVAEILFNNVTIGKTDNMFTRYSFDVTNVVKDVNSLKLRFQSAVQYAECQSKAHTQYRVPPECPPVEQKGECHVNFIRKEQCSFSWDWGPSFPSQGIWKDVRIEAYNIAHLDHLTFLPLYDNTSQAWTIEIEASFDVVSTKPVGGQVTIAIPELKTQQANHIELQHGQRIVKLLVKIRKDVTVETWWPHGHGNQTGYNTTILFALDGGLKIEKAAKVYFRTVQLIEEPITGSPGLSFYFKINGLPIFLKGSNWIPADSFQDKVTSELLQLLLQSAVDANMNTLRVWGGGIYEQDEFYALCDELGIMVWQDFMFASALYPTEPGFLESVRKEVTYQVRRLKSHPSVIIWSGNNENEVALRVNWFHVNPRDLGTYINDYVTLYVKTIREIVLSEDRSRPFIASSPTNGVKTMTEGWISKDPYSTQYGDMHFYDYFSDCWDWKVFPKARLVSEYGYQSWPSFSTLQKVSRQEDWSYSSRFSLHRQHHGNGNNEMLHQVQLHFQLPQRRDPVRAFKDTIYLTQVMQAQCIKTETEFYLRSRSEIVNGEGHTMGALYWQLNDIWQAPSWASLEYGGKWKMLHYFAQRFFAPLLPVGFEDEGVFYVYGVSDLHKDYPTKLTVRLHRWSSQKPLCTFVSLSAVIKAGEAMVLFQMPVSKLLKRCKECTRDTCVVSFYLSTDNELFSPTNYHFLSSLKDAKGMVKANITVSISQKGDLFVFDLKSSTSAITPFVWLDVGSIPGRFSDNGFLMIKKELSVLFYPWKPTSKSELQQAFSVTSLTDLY
Description: Inhibition of rat epididymis beta-mannosidase assessed as p-nitrophenol release by spectrophotometrically.

Test [2] is described as follows: Inhibition of Aspergillus niger amyloglucosidase assessed as glucose release by Glucose B-test. Put shortly: (§2)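 Disaccharide substrate suited to each enzyme, at that enzyme's optimum pH. Released D-glucose was measured colorimetrically with the Glucose B-test.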
Test [3] deals with Alpha-galactosidase (Coffea arabica) (UniProt Q42656). Description: Inhibition of coffee bean alpha-galactosidase assessed as p-nitrophenol release at 1000 uM by spectrophotometrically. Put shortly:
(§3)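 Assayed with the appropriate p-nitrophenyl glycoside substrate at each enzyme's optimum pH.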

A further test is filed under the species Rattus norvegicus. As to the kind of experiment: Inhibition of rat epididymis alpha-mannosidase assessed as p-nitrophenol release at 1000 uM by spectrophotometrically.
The nature of test [4]: Inhibition of rice alpha-glucosidase assessed as glucose release by Glucose B-test. On the set-up: species or system Oryza sativa. Put shortly: as §2
A further test deals with T2, Beta-galactosidase (Bos taurus, UniProt Q58D55).
T2 sequence (Q58D55 whole entry): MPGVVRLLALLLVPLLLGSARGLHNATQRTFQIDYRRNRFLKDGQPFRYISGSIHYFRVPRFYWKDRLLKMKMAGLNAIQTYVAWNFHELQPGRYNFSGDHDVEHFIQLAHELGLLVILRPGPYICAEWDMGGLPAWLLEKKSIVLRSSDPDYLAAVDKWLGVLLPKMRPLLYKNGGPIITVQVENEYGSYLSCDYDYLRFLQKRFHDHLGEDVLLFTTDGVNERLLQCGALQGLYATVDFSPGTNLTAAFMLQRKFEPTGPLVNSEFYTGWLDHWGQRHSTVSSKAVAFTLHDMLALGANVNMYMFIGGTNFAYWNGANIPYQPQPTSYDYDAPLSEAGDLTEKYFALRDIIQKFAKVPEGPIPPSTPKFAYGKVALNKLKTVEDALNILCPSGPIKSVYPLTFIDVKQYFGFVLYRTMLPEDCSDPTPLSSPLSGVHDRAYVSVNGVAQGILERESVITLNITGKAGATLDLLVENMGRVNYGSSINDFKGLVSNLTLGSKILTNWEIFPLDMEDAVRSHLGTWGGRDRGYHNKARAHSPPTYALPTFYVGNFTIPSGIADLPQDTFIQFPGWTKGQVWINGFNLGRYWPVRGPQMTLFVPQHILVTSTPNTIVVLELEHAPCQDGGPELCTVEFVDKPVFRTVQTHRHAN
As to the kind of experiment: Inhibition of bovine liver beta-galactosidase assessed as p-nitrophenol release by spectrophotometrically. Put shortly: as §3

Test [5] has as its target T3, Tissue alpha-L-fucosidase (Bos taurus) (UniProt Q2KIM0).
T3 sequence (whole entry): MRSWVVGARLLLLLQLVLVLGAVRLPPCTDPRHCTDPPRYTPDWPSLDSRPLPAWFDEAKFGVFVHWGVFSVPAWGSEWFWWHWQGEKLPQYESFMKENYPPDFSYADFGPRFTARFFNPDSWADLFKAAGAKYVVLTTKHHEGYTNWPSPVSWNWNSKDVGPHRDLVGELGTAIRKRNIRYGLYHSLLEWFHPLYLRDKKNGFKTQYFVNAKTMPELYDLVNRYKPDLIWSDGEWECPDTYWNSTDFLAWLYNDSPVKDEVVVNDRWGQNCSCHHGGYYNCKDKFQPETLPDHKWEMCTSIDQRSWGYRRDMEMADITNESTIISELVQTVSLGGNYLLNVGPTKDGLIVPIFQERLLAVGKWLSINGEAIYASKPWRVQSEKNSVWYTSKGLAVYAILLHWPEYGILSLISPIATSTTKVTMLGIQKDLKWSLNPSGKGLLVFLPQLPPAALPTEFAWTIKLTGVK
Description: Inhibition of bovine epididymis alpha-L-fucosidase assessed as p-nitrophenol release at 1000 uM by spectrophotometrically. Put shortly: as §3

Test [6] in a line: Inhibition of yeast alpha-glucosidase assessed as p-nitrophenol release by spectrophotometrically. On the set-up: species or system Saccharomyces cerevisiae. The essentials:
as §3

For test [7], the target named is Sucrase-isomaltase, intestinal (Rattus norvegicus) (UniProt P23739). As to the kind of experiment: Inhibition of rat intestinal isomaltase assessed as glucose release at 1000 uM by Glucose B-test. The essentials:
as §1

Test [8] shares this target. As to the kind of experiment: Inhibition of rat intestinal sucrase assessed as glucose release at 1000 uM by Glucose B-test. The essentials: as §1
A further test deals with Oryza sativa. As to the kind of experiment: Inhibition of rice alpha-glucosidase assessed as glucose release at 1000 uM by Glucose B-test. Put shortly:
as §2

Test [9] addresses T4, Tissue alpha-L-fucosidase (Bos taurus, UniProt Q2KIM0).
T4 sequence (Q2KIM0 whole entry): T3 sequence (whole entry)
As to the kind of experiment: Inhibition of bovine epididymis alpha-L-fucosidase assessed as p-nitrophenol release by spectrophotometrically. Put shortly:
as §3

Test [10] concerns the target T5, Beta-mannosidase (Rattus norvegicus) (UniProt Q4FZV0).
T5 sequence (whole entry): T1 sequence (Q4FZV0 whole entry)
Description: Inhibition of rat epididymis beta-mannosidase assessed as p-nitrophenol release at 1000 uM by spectrophotometrically.

Another test has as its target Alpha-glucosidase MAL62 (Saccharomyces cerevisiae, UniProt P07265). As to the kind of experiment: Inhibition of yeast maltase alpha-glucosidase assessed as glucose release by Glucose B-test.
A short description of test [11]: Inhibition of yeast isomaltase alpha-glucosidase assessed as glucose release by Glucose B-test.
Another test has as its target T6, Uncharacterized protein (Sus scrofa, UniProt I3LIR5).
T6 sequence (I3LIR5 whole entry): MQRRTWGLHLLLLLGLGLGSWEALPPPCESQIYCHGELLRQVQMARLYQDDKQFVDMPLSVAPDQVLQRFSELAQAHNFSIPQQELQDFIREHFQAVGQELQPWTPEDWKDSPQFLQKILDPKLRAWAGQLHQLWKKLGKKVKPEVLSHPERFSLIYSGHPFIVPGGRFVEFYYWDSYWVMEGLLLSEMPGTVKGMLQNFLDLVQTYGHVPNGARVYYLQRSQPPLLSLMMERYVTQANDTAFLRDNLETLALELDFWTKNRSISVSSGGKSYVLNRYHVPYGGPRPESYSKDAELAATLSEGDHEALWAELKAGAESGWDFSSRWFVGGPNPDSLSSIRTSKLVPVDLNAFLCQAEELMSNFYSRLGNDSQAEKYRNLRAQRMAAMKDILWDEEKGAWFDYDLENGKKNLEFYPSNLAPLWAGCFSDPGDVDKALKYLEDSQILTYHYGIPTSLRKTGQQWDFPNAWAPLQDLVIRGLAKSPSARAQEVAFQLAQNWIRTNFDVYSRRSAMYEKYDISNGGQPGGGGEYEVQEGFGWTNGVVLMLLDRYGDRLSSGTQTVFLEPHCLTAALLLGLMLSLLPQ
As to the kind of experiment: Inhibition of pig kidney trehalase assessed as p-nitrophenol release by spectrophotometrically.

Test [12] addresses T7, Beta-galactosidase (Bos taurus) (UniProt Q58D55).
T7 sequence (whole entry): T2 sequence (Q58D55 whole entry)
As to the kind of experiment: Inhibition of bovine liver beta-galactosidase assessed as p-nitrophenol release at 1000 uM by spectrophotometrically. Put shortly: as §3

The test system of test [13] is Saccharomyces cerevisiae. As to the kind of experiment: Inhibition of yeast alpha-glucosidase assessed as p-nitrophenol release at 1000 uM by spectrophotometrically. The essentials: as §3
A further test concerns Aspergillus niger. Description: Inhibition of Aspergillus niger amyloglucosidase assessed as glucose release at 1000 uM by Glucose B-test. Put shortly: as §2
Test [14] deals with Alpha-glucosidase MAL62 (Saccharomyces cerevisiae) (UniProt P07265). As to the kind of experiment: Inhibition of yeast maltase alpha-glucosidase assessed as glucose release at 1000 uM by Glucose B-test.
The subject of test [15] is Saccharomyces cerevisiae. As to the kind of experiment: Inhibition of yeast isomaltase alpha-glucosidase assessed as glucose release at 1000 uM by Glucose B-test.
Test [16] has as its target T8, Uncharacterized protein (Sus scrofa) (UniProt I3LIR5).
T8 sequence (whole entry): T6 sequence (I3LIR5 whole entry)
As to the kind of experiment: Inhibition of pig kidney trehalase assessed as p-nitrophenol release at 1000 uM by spectrophotometrically.

Alpha-glucosidase MAL62, sequence (P07265 whole entry): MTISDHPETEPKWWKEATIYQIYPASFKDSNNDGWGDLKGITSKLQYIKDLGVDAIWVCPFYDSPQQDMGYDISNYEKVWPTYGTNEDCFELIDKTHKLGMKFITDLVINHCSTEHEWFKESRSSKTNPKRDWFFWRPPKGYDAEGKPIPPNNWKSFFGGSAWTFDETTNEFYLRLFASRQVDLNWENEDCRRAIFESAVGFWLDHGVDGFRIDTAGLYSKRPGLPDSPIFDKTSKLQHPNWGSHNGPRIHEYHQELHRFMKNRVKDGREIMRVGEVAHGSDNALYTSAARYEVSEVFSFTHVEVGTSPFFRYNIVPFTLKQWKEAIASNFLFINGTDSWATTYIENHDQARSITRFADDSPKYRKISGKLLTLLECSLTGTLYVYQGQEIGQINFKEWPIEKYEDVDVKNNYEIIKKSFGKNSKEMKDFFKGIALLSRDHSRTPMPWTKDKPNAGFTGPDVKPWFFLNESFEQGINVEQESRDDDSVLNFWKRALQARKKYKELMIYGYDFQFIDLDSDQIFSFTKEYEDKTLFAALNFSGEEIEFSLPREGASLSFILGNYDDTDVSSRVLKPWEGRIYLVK
Lysosomal alpha-glucosidase (Rattus norvegicus), sequence (Q6P7A9 whole entry): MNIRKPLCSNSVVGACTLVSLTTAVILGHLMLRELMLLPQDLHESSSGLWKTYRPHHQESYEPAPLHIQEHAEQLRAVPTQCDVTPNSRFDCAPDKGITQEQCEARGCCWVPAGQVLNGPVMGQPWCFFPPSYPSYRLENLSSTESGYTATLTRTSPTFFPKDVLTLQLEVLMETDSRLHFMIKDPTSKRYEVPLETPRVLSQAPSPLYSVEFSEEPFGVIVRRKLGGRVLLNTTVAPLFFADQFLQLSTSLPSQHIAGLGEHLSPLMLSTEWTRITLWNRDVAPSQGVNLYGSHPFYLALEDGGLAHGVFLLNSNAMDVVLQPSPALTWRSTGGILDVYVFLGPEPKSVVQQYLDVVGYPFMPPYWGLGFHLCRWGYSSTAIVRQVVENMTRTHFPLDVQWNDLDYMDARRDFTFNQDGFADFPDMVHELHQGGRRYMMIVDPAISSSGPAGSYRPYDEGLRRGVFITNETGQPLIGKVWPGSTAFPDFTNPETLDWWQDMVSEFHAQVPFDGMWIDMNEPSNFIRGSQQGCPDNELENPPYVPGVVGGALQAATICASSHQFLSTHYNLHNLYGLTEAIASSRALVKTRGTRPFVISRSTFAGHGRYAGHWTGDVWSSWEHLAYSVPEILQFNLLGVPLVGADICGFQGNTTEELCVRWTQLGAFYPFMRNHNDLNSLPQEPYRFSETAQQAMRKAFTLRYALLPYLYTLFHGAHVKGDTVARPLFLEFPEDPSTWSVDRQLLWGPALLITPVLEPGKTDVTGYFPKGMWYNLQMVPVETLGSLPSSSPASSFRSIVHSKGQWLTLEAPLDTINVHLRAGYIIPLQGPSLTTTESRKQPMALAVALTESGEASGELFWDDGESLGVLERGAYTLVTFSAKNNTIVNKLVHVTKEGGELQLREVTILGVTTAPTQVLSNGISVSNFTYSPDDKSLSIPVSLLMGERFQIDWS
Sucrase-isomaltase, intestinal (Rattus norvegicus), sequence (P23739 1-1013 limits assumed): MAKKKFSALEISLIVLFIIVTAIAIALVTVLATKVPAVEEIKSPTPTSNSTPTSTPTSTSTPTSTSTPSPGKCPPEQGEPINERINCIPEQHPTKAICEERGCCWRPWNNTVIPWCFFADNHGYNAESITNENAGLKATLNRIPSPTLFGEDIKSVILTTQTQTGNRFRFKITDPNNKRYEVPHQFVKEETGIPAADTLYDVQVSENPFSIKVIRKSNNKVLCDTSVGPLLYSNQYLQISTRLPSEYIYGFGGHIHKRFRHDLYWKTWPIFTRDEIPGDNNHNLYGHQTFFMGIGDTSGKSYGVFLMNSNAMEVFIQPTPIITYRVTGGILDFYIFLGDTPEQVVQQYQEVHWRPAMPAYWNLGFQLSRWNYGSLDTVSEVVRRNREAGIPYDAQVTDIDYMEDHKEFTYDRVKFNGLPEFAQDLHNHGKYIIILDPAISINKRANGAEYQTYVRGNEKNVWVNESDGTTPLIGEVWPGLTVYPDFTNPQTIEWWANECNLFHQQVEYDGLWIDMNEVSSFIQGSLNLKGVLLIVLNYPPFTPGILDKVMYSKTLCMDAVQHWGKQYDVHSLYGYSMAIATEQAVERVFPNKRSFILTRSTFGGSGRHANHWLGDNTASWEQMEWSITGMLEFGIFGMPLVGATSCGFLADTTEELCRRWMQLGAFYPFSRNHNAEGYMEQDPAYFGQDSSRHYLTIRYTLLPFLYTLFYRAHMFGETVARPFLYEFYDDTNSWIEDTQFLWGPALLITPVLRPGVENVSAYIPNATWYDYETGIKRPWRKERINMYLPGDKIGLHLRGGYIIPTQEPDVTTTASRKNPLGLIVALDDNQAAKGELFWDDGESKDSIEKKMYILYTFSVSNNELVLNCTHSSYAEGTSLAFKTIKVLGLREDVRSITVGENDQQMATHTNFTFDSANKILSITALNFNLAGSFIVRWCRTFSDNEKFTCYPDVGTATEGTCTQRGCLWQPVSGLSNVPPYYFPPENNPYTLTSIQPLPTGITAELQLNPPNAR
Sucrase-isomaltase, intestinal (Rattus norvegicus), sequence (P23739 1014-1841 limits assumed): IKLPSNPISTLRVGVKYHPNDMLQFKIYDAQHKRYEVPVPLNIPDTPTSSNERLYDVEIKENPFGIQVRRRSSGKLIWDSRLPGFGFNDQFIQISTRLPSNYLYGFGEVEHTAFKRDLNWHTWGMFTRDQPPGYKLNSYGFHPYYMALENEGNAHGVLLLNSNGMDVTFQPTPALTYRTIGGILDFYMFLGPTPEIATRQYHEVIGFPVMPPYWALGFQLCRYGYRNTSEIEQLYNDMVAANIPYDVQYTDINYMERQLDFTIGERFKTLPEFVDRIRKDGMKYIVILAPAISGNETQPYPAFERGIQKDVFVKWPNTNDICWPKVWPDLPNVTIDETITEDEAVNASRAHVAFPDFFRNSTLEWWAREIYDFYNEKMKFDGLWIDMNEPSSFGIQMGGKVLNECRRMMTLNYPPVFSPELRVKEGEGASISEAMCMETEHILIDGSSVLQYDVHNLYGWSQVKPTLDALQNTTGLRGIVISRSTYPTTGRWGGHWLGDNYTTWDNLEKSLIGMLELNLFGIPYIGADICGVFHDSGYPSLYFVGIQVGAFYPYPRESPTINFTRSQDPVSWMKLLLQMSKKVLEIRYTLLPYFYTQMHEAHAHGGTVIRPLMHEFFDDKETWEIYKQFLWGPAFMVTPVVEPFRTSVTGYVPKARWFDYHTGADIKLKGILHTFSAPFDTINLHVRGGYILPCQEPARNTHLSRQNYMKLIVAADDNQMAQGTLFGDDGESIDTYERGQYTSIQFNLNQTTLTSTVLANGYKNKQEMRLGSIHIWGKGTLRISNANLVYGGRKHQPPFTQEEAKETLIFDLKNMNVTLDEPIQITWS
Alpha-galactosidase (Coffea arabica), sequence (Q42656 16-378 limits assumed): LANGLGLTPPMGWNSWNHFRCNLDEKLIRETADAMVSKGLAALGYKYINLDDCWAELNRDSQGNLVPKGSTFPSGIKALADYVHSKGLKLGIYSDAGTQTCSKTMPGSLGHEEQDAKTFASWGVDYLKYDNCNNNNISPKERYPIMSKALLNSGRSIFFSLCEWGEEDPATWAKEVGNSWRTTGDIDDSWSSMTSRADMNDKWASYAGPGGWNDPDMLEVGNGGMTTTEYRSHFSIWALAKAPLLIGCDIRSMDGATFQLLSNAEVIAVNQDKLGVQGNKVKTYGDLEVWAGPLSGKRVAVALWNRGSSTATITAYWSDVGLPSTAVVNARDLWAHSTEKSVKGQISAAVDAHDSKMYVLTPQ
Alpha-glucosidase MAL62 (Saccharomyces cerevisiae), sequence (P07265 whole entry): as the sequence (P07265 whole entry) above

As to `OC[C@H]1NC[C@H](O)[C@@H]1O` [IMINORIBITOL], the inhibition (in [1]; in test [3]; in the test listed under Rattus norvegicus; in test [5]) was < 50% in each case. The IC50 (as a rule, the midpoint of a concentration-inhibition curve) came out at 18 µM at Beta-mannosidase; 1000 µM in test [2]; 1000 µM in test [4]; 380 µM at Beta-galactosidase; 230 µM in test [6].
As for `C[C@H]1N[C@H](CO)[C@@H](O)[C@@H]1O`, the inhibition (in test [1]; in [7]; in test [3]; in [8]; in the test on Oryza sativa; in the test filed under Rattus norvegicus) was < 50% in each case. The IC50 on Beta-mannosidase came to 93 µM; in [2] it was 160 µM; at Beta-galactosidase it was 30 µM; in test [6], 270 µM; in test [9] it was 150 µM.
Turning to `C[C@H]1N[C@@H](CO)[C@H](O)[C@H]1O`, the inhibition (in [1]; in [7]; in test [10]; in [3]; in test [8]; with Oryza sativa) was < 50% in each case. Besides, the inhibition (as a rule, the share of the control response that was lost under treatment) in the test listed under Rattus norvegicus was < 50%. In addition, the IC50 in test [2] turned out to be 510 µM; on Beta-galactosidase, 420 µM; in test [6] it was 570 µM; in [9], 1 µM. In addition, in test [9], the Ki (commonly a dissociation constant, usually derived from enzyme kinetics or from competition with a known ligand) amounted to 0.49 µM.
Take `OC[C@H]1N[C@H](CO)[C@@H](O)[C@@H]1O`: the half-maximal inhibitory concentration (IC50) at Alpha-glucosidase MAL62 was determined as 2 µM.
Take `OC[C@H]1NC[C@H](O)[C@@H](O)[C@@H]1O` [DUVOGLUSTAT]: the results for the IC50 (at Alpha-glucosidase MAL62; in [11]; on Uncharacterized protein) were 110 µM, 42 µM and 41 µM, respectively.
Regarding `C[C@H]1N[C@@H](CO)[C@@H](O)[C@H]1O`, the inhibition in test [1], in test [7], in test [10], in [3], in test [12] and in test [8] was < 50% each time. The inhibition with Oryza sativa, in the test listed under Rattus norvegicus, in the test with Saccharomyces cerevisiae [13] and in the test with Aspergillus niger was < 50% each time. Besides, the IC50 in [9] came out at 35 µM.
On to `C[C@@H]1N[C@H](CO)[C@@H](O)[C@H](O)[C@@H]1O`, for which, in [9], the Ki came to 0.0053 µM.
On the same count and under the same terms, the figure for `C[C@H]1O[C@H](OC[C@H]2NC[C@@H](O)[C@@H](O)[C@@H]2O)[C@@H](O)[C@@H](O)[C@@H]1O` is 0.06 µM.
With `OCCN1C[C@H](O)[C@@H](O)[C@H](O)[C@H]1CO` [MIGLITOL], the inhibition (in test [14]; with Saccharomyces cerevisiae [15]) was < 50% each time. For the same compound, the IC50 on Uncharacterized protein was 700 µM.
As for `OCCN1[C@H](CO)[C@@H](O)[C@H](O)[C@H]1CO`, the inhibition in test [16] is < 50%. In addition, the IC50 on Alpha-glucosidase MAL62 was 260 µM; in test [11] it was 240 µM.
On to `OC[C@H]1O[C@@H](OC[C@H]2NC[C@@H](O)[C@@H]2O)[C@H](O)[C@@H](O)[C@@H]1O`, for which the inhibition in test [1], in [7], in [10], in [3], in test [12] and in test [8] was < 50% each time. For the same compound, the inhibition (in the test on Oryza sativa; in the test listed under Rattus norvegicus; in the test with Saccharomyces cerevisiae [13]; in the test on Aspergillus niger; in test [5]) was < 50% throughout.
Consider `OC[C@H]1NC[C@@H](O[C@@H]2O[C@H](CO)[C@@H](O)[C@H](O)[C@H]2O)[C@@H]1O`, for which the inhibition in [1], in test [7], in test [10], in test [3], in test [12] and in [8] was < 50% throughout. Moreover, the inhibition (in the test on Oryza sativa; in the test filed under Rattus norvegicus; in the test on Saccharomyces cerevisiae [13]; in the test with Aspergillus niger; in test [5]) was < 50% throughout.
